Screening data from PubChem.
A selection: hits, their analogues and other compounds. The true share with any hit is near 1.5%.
CCR6 antag: antagonists of human CCR6 receptor | CHO-K1 CCR6 PathHunter beta-arrestin, luminescence, CCL20-stimulated | inhibition, % at 20 µM | AID 493098 | P51684 | 340,000 tested, 0.49% active;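 active means compounds whose inhibition of the agonist-driven luminescence signal at 20 µM reaches about 50%, limit read from the data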;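 further: cells stimulated with CCL20 at 14 nM final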
EBI2 antag: EBI2 (human) antagonism; AID 651636; inhibition, % at 5 µM; P32249; EBI2 beta-arrestin recruitment, luminescence, 7a,25-OHC stimulated; 360,000 tested, 0.81% active; in the data active means inhibition above about 38%;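 further: enzyme fragment complementation signal reports receptor beta-arrestin coupling in cells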
APJ agonist: APJ receptor agonism | P35414 | activation, % at 20 µM | AID 2520 | 330,000 tested, 0.11% active | CHO-K1 APJ PathHunter beta-arrestin, luminescence; 0% DMSO wells, 100% apelin;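 active means activation more than six SD over the plate average, tested at 20 µM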
Target sequence (P35414 whole entry, looked up): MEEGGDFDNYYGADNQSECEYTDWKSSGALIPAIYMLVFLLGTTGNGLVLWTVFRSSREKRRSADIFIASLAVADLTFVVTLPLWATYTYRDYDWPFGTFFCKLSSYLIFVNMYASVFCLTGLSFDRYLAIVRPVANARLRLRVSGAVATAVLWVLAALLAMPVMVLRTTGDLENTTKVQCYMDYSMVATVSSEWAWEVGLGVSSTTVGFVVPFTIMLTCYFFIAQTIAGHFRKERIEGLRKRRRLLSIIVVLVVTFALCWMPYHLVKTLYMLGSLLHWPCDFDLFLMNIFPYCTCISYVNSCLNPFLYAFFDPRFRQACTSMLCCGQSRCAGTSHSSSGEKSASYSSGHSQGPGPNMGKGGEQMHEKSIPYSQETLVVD
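assay system = CHO-K1 APJ beta-arrestin complementation cell line | input = cell density 1000 per well | dosing = compound 20 µM once, DMSO 1% | timing = compound 90 min 25 °C, reagent 1 h | measured by = luminescence from split beta-galactosidase complementation, Galacton Star/Emerald II substrate | read-out basis = APJ agonist activity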
APJ antagonist: blocks the human apelin receptor APJ | 330,000 tested, 0.32% active | CHO-K1 APJ beta-arrestin complementation, luminescence | inhibition, % at 20 µM | P35414;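 active means inhibition above about 40% at 20 µM, limit read from the data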;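 further: cells challenged with 10 nM apelin-13 agonist together with compound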
CXCR6 block: blocks human CXCR6 beta-arrestin recruitment. O00574. 360,000 tested, 0.36% active. inhibition, % at 20 µM. CHO-K1 PathHunter CXCR6 beta-arrestin, luminescence. AID 602244; in the data active means inhibition above about 34%, passing the limit was not always enough;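 further: antagonist mode with CXCL16 agonist at 10 nM final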
EBI2 conf: EBI2 (human) antagonism, single concentration confirmation; inhibition, % at 5 µM; AID 651997; EBI2 beta-arrestin luminescence, 7a,25-OHC antagonism; 2,400 tested, 29% active; shares compounds with EBI2 antag;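 active means inhibition of at least 50%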
EBI2 agonist: EBI2 agonism counter-screen. 2,400 tested, under 10 active. AID 652000. activation, % at 5 µM. EBI2-expressing cells, agonist mode, luminescence, 60 min; 0% vehicle, 100% 7α,25-dihydroxycholesterol control. shares compounds with EBI2 antag;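 active means activation of at least 50%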
bGal counter: beta-galactosidase inhibition counter-screen; shares compounds with EBI2 antag; purified beta-galactosidase, luminescent Galacton Star, 15 min; inhibition, % at 5 µM; 2,400 tested, 1% active; AID 652176;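 active means replicate-average signal at least 3 plate SD below neutral wells, shown as high inhibition, flagging enzyme-inhibiting false positives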;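 further: higher means stronger loss of beta-gal luminescence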
Each line names hits and unclear results; the compound was inactive in the other large screens (follow-up assays come after a bar, where shown).

Cc1ccc(NC(=O)N2CCC(O)(c3ccc(Cl)cc3)CC2)cc1	EBI2 antag 77.9 | EBI2 conf 75.3 | EBI2 agonist inactive | bGal counter inactive
Clc1ccc(-c2csc3ncnc(N4CCc5ccccc5C4)c23)cc1	EBI2 antag 44.4 | EBI2 conf inactive | EBI2 agonist inactive | bGal counter inactive
O=C1CCN(Cc2ccccc2)C=C1c1ccc(Cl)cc1	EBI2 antag 65.8 | EBI2 conf 58.1 | EBI2 agonist inactive | bGal counter inactive
CCOCCn1c(CN2CCc3ccccc3C2)nc2c1c(=O)n(C)c(=O)n2C	none
CCOC(=O)N1CCN(C(=S)NC(=O)/C=C/c2ccc(C)cc2)CC1	EBI2 antag 83.3 | EBI2 conf inactive | EBI2 agonist inactive | bGal counter inactive
CC(=O)NN1C(=O)/C(=C\c2ccc(O)cc2)SC1=S	none
O=C(COc1ccccc1)N1CCN(C(=O)c2ccc([N+](=O)[O-])cc2)CC1	EBI2 antag 53 | EBI2 conf inactive | EBI2 agonist inactive | bGal counter inactive
N#C/C(=C/c1ccc(-c2ccccc2)o1)c1nc(-c2cccs2)cs1	none (no result: APJ agonist, APJ antagonist)
CCS(=O)(=O)N1CCN(C(=O)COc2ccc(-c3ccccc3)cc2)CC1	none
O=C1CCN(Cc2ccccc2)C=C1c1ccc2ccccc2c1	EBI2 antag 89.6 | EBI2 conf 65.4 | EBI2 agonist inactive | bGal counter inactive
O=C(c1cc2c(ccc3ccccc32)o1)N1CCCCC1	EBI2 antag 51 | EBI2 conf inactive | EBI2 agonist inactive | bGal counter inactive
Cc1ccc(NC(=S)Nc2ccc(C(C)C)cc2)cc1S(=O)(=O)N1CCCCCC1	EBI2 antag 49.6 | EBI2 conf 50.9 | EBI2 agonist inactive | bGal counter inactive
Cc1ccc(C)c(N2CCN(C(=O)c3cc4c(C)nc5ccccc5c4o3)CC2)c1	EBI2 antag 88 | EBI2 conf 60 | EBI2 agonist inactive | bGal counter inactive
COc1cccc(C(=O)N(C)Cc2c(C)nn(C3CCS(=O)(=O)C3)c2C)c1 (stereo unspecified)	none
Cc1ccc(C(=O)NCCOc2ccc(Cl)cc2)cc1	EBI2 antag 51.0 | EBI2 conf inactive | EBI2 agonist inactive | bGal counter inactive
O=C(c1cc(-c2ccccc2)n[nH]1)N1CCN(S(=O)(=O)c2ccccc2)CC1	EBI2 antag 59.4 | EBI2 conf inactive | EBI2 agonist inactive | bGal counter inactive
CCOC(=O)C1CCCCN1C(=O)c1ccc2nc(Cc3ccc(OC)cc3)oc2c1 (stereo unspecified)	EBI2 antag 61.1 | EBI2 conf inactive | EBI2 agonist inactive | bGal counter inactive
CCOC(=O)C1=CCN(S(=O)(=O)c2ccccc2F)C1c1ccccc1 (stereo unspecified)	none (no result: CCR6 antag, APJ agonist, APJ antagonist)
Cc1ccc(S(=O)(=O)N2CCOCC2)cc1NC(=O)CSc1nnc(NC2CC2)s1	none
CCOc1ccccc1CN1[C@@H](c2ccc(OC)cc2)CC(C(=O)OC)(C(=O)OC)[C@H]1c1ccccc1	none (no result: CCR6 antag, APJ agonist, APJ antagonist, CXCR6 block)
CCOC(=O)N1CCN(C(=O)COc2ccc(Cl)c(C)c2)CC1	EBI2 antag 86.3 | EBI2 conf 54.2 | EBI2 agonist inactive | bGal counter inactive
Cc1[nH]c2ccc(-c3nnc(SCC(=O)N4CCCc5ccccc54)o3)cc2c1C	EBI2 antag 50.9 | EBI2 conf inactive | EBI2 agonist inactive | bGal counter inactive
O=C(COc1ccc(F)cc1Br)N1CCN(S(=O)(=O)/C=C/c2ccccc2)CC1	none
COc1ccc(NS(=O)(=O)c2cc([N+](=O)[O-])ccc2NN=Cc2ccccc2OCC(=O)O)cc1	none
O=C(Nn1cnc2ccccc2c1=O)c1ccc(Cl)c([N+](=O)[O-])c1	none
COc1ccc2nc(C)cc(N/N=C/c3ccccc3)c2c1	none
O=C(c1cc2cc(Cl)ccc2o1)N1CCCCCC1	EBI2 antag 47 | EBI2 conf inactive | EBI2 agonist inactive | bGal counter inactive
CCN(CC(=O)NC(C)C)C(=O)[C@@H](NC(=O)c1ccco1)C(C)C	none
CSc1ccccc1NC(=O)CN1CCN(Cc2ccccc2)CC1	none (no result: CCR6 antag)
COc1ccccc1N1CCN(C(=O)/C=C/c2ccc3c(c2)OCO3)CC1	EBI2 antag 78 | EBI2 conf 56 | EBI2 agonist inactive | bGal counter inactive
O=[N+]([O-])C1=CC=C2C(=NC3(CCCCC3)N2O)C1=NC1CCCCC1	EBI2 antag 48 | EBI2 conf inactive | EBI2 agonist inactive | bGal counter inactive
Cc1ccc(C(=O)NC(=O)OCCn2c(C)cnc2[N+](=O)[O-])cc1	none
Cc1ccc(C(=O)NCCc2ccc(S(=O)(=O)N3CCCC3)cc2)cc1	none
O=C1CCN(Cc2ccccc2)C=C1c1ccc(C(F)(F)F)cc1	EBI2 antag 69.4 | EBI2 conf inactive | EBI2 agonist inactive | bGal counter inactive
COc1ccc(/C=N/Nc2ccc(C(=O)O)cc2)c(OC)c1OC	none
O=C(c1cccc(C(=O)N2CCC(O)(c3ccccc3)CC2)c1)N1CCC(O)(c2ccccc2)CC1	none
O=C(OCC(=O)N1CCCc2ccccc21)c1cnc(Cl)c(Cl)c1	EBI2 antag 42.9 | EBI2 conf inactive | EBI2 agonist inactive | bGal counter inactive
Cc1ccc2nc(-c3ccccc3)c(Cc3ccsc3)n2c1	none (no result: CCR6 antag, APJ agonist, APJ antagonist)
CN(O)/C=C1\C(=O)Nc2ccccc21	none
COC(=O)C1(C(=O)OC)C2CCCCC2N(S(=O)(=O)c2ccc(C)cc2)[C@@H]1CC(C)=O (stereo partly specified)	none (no result: CCR6 antag, APJ agonist, APJ antagonist, CXCR6 block)
C=CCSC1=N/C(=C/c2ccsc2)C(=O)N1c1ccccc1	none
Cc1ccc(OCCNC(=O)c2cccc(Oc3ccc(C(F)(F)F)cc3[N+](=O)[O-])c2)cc1	EBI2 antag 40 | EBI2 conf inactive | EBI2 agonist inactive | bGal counter inactive
COc1ccc(C2CC(c3ccccc3)=NN2C(=O)COC(=O)c2cc(S(=O)(=O)N3CCOCC3)ccc2F)cc1 (stereo unspecified)	EBI2 antag 54 | EBI2 conf 52 | EBI2 agonist inactive | bGal counter inactive
COc1cc(C2=CN(Cc3ccccc3)CCC2=O)cc(OC)c1OC	none
CSc1ccc(/C=N/N2CCN(Cc3ccc(Cl)cc3)CC2)cc1	none
CNc1ccc(C(=O)N2CCN(S(=O)(=O)c3ccc4c(c3)OCCCO4)CC2)cc1[N+](=O)[O-]	EBI2 antag 47 | EBI2 conf inactive | EBI2 agonist inactive | bGal counter inactive
O=C(NCCc1ccc(Cl)cc1)c1ccc(CS(=O)Cc2ccc(Cl)cc2)o1 (stereo unspecified)	EBI2 antag 68 | EBI2 conf 54 | EBI2 agonist inactive | bGal counter inactive
